This is a sample that favours compounds with a hit; in the whole collection about 1.9% have one here.
Neddylation inh = cullin neddylation inhibition. P61081+Q13564. TR-FRET cullin neddylation, biochemical. inhibition, % at 25 µM. 0.58% of 360,000 active. AID 651699; in the data active = inhibition above about 36%
Target sequence (P61081 whole entry, looked up): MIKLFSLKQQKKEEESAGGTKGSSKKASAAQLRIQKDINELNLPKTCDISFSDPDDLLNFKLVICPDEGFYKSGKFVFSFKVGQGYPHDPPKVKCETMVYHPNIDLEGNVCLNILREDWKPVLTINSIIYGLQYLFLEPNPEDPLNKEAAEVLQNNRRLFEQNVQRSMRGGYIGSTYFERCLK
Target sequence (Q13564 whole entry, looked up): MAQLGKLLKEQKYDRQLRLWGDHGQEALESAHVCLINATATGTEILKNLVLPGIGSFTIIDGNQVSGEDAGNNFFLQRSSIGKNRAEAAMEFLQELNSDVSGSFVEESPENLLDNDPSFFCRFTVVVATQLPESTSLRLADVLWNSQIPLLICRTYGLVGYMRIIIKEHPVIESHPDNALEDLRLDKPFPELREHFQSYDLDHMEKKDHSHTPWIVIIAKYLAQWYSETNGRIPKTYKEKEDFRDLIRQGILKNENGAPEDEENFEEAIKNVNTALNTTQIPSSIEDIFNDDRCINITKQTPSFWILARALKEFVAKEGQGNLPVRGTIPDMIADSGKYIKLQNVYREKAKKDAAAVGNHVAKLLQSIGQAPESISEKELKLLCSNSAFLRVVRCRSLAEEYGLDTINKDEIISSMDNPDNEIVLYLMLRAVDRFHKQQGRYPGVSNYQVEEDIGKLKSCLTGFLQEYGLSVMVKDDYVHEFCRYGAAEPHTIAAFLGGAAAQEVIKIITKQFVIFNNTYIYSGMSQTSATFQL
proCasp7 act = activates human procaspase-7, counter-screen for procaspase-3 activators. activation, % at 8.5 µM. P55210. recombinant procaspase-7, Ac-DEVD-pNA absorbance 405 nm; D23A/D198A/D206A triple mutant, cannot self-cleave; scale: DMSO 0, 5 µM enzyme 100. 0.093% of 330,000 active;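 active = percent activation above the screen-wide mean plus 3 SD, cut at about 25% in these data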
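Assay system: Uncleavable procaspase-7 mutant enzyme / Input: 2 µM procaspase-7 mutant as dispensed / Dosing: single nominal 8.5 µM compound dose, 0.8% DMSO final / Timing: 1 h enzyme–compound preincubation and 2 h substrate reaction, both 25 °C / Detection: p-Nitroaniline absorbance at 405 nm, read at 0 and 120 min / Replication: singlicate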
HIF act = HIF pathway transcriptional activation; 0.32% of 300,000 active; U2OS HRE-luciferase reporter, luminescence; normalized: DMSO 0%, desferrioxamine 100%; activation, % at 7.5 µM (by protocol);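 active = mean activation of at least 10% of the iron chelator positive control signal, with at least half of replicates also reaching 10%; inconclusive = mean and replicate majority disagree about reaching 10%; inactive = mean and most replicates under 10%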
proCasp3 act = activates human procaspase-3; P42574; recombinant procaspase-3 D3A, Ac-DEVD-pNA absorbance 405 nm; activation, % at 8.5 µM; 0.11% of 330,000 active; AID 463141;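 active = activation above the mean of all tested compounds plus 3 SD, cut at about 21% in these data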;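 also: 0% = DMSO alone and 100% = DMSO wells spiked with extra 5 µM PC-3 D3A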
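System: Procaspase-3 D3A mutant. Medium: Zinc-free 300 mM NaCl, 50 mM HEPES, 0.01% Triton X-100. Schedule: 1 h preincubation plus 2 h reaction at 25 °C. Measured by: 405 nm absorbance of p-nitroaniline, reads at 0 and 120 min. Read-out: percent activation relative to control range.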
Calb FLC = C. albicans growth modulation with fluconazole | C. albicans CaCi-2 + fluconazole, Alamar Blue growth, 48 h | growth inhibition, % (concentration not given with the values) | 0.57% of 300,000 active | AID 1979;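 active = growth inhibition above about 58% in most replicates, limit read from the data, passing the limit was not always enough; inconclusive = exactly half the replicates above a set limit; inactive = most replicates below a set limit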;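 also: all wells also contain fluconazole at 8 µg/ml as a sub-toxic cotreatment; 0% = median of DMSO wells and 100% = median of geldanamycin control wells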
GAA850 FXN act = frataxin GAA850 promoter activation; HEK293 lucGAA850 FXN promoter luciferase reporter, 24 h; percent of 10 µM SAHA response; activation, % at 6 µM; 0.56% of 360,000 active; AID 540364;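 active = activation above the average of all compounds screened plus 3 SD, cutoff fixed separately per campaign, cut at about 7.5% in these data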;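 also: 0% = DMSO wells and 100% = 10 µM SAHA wells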
* marks the source's active call; other numbers are inactive results; ? = inconclusive; · = no result given.

SMILES	Neddylation inh	proCasp7 act	HIF act	proCasp3 act	Calb FLC	GAA850 FXN act
c1ccc2c(-c3cc(NCc4ccncc4)n4nccc4n3)cccc2c1	34	·	·	·	·	1
COCCNC(=O)NC12CC3CC(CC(C3)C1)C2	-1	14	0	-4	95*	6
CNc1cccnc1C=NNC(N)=S	47*	·	·	·	·	-13
NC(=O)c1ccc(-c2nnn(CC(=O)N(C3CCCC3)C3CCS(=O)(=O)C3)n2)cc1 (stereo not drawn)	-8	6	·	3	·	2
O=C(Oc1c(Cl)cc(Cl)c2cccnc12)N1CCOCC1	-9	10	0	5	92*	0
COc1ccccc1/C=C/c1nc(S(=O)(=O)c2ccccc2)c(NCCN(C)C)o1	42*	-15	1	-4	·	-1
COC(=O)c1nn(-c2ccc(OC)cc2)c(=O)cc1O	-2	-16	0	-5	-1	5
O=C(CSc1nnc2ccc(-c3ccncc3)nn12)Nc1ccc(F)cc1	-18	6	0	4	4	-2
COc1ccc(C2C(C(=O)NCc3ccco3)c3ccccc3C(=O)N2C)cc1 (stereo not drawn)	-14	2	-1	12	4	3
CCC(C)(C)C1CCC(=NNc2nc3ccccc3[nH]2)CC1 (stereo not drawn)	6	0	4	3	-55	1
CC1=C(C(=O)N(C(C)C)C(C)C)CC(CC(=O)NCc2cccs2)C(=O)N1Cc1ccc(C(C)(C)C)cc1 (stereo not drawn)	-4	·	·	·	·	·
CN(C)C(CNC(=O)C1CCN(S(=O)(=O)c2cc(Cl)ccc2Cl)CC1)Cc1ccccc1 (stereo not drawn)	5	·	·	·	·	0
O=C(NCc1ccco1)c1ccc(-c2ccc3nccn3c2)cc1	31	·	·	·	·	-1
COC(=O)[C@@H]1Cc2c([nH]c3ccccc23)C2CCC(=O)N21 (stereo partly drawn)	11	·	2	·	4	2
COc1ccc(NC(=O)C2Cc3c(-c4cccc(F)c4)ccnc3O2)cc1OC (stereo not drawn)	10	·	·	·	·	0
O=C(Nc1ncccc1O)c1ccc2c(c1)OCCO2	5	-4	12*	2	0	7
CC1(C)Oc2cc3oc(=O)ccc3cc2C[C@@H]1O	52*	-5	·	-2	·	0
COc1ccc(C(C)=O)cc1Cn1c(C)c(C(=O)NCc2cccc(C)c2)sc1=O	3	·	·	·	·	-3
O=S(=O)(Cc1ccccc1)N1CCc2ccccc21	·	-3	0	2	100*	·
N#C/C(=C\c1c(N2CCCCCC2)nc2ccccn2c1=O)C(=O)NCc1ccco1	-23	-7	0	-13	-2	2
Nc1ccc(C(=O)NNC(=O)C2COc3ccccc3O2)cc1[N+](=O)[O-] (stereo not drawn)	-35	4	1	3	-5	0
CCOC(=O)c1cnc(-n2nc(C)cc2C)nc1NNc1nc(-c2ccccc2)cc(-c2ccccc2)n1	5	8	18*	6	-1	-1
O=C(Nc1ccccc1F)c1cc(-c2ccco2)nc2ccccc12	45*	4	1	5	-6	2
Cc1cccc(-n2ncc3c(NCCCN4CCCC4=O)ncnc32)c1	38*	-2	2	4	28	1
CCCCn1c(N)c(N(CCOC)C(=O)c2cc(S(=O)(=O)N3CCOCC3)ccc2Cl)c(=O)[nH]c1=O	4	·	·	·	·	0
SMILES	Neddylation inh	proCasp7 act	HIF act	proCasp3 act	Calb FLC	GAA850 FXN act
c1ccc(Cc2nnc(-c3ccccc3)o2)cc1	-6	-5	9.7*	2	-9	3
O=C(CN1CCCC1)Nc1ccc(-c2nc3cc(NC(=O)CN4CCCC4)ccc3o2)cc1	·	11	13*	2	?	-2
COc1cccc(/C=N/NC(=O)c2ccc3nc[nH]c3c2)c1O	-5	-12	0	8	-3	1
Cc1ccc(-c2nnc(Sc3nc4ccccc4o3)c3ccccc23)cc1	-90	1	94*	3	4	3
CCCC(C)NC(=O)CN1C(=O)NC2(CCc3ccccc32)C1=O (stereo not drawn)	10	1	40*	4	-2	1
CN(Cc1ccc2c(c1)CCCN2C)C(=O)[C@H]1O[C@@H](n2ccc(=O)[nH]c2=O)[C@H](O)[C@@H]1O	3	·	·	·	·	·
COC(=O)[C@@H]1CCCN1Cc1nc(Cc2ccccc2F)no1	-7	-3	1	3	92*	1
COCCNC(=O)C1(C)CCN(Cc2ccc(C(C)C)cc2)C1 (stereo not drawn)	1	·	·	·	·	0
O=C(NCc1ccccc1)C1c2ccccc2Oc2ccccc21	-1	-3	-1	7	118*	1
CCn1c(O)c(N=NC(=O)c2cccs2)c2ccccc21	-40	17	1	-8	54*	2
COc1cc(C(=O)Oc2ccccc2/C=N/NC(=O)c2ccc(Cl)cc2)cc(OC)c1OC	3	-29	71*	-9	34	-4
O=C(/C=C\c1ccc(-c2cccc([N+](=O)[O-])c2)o1)N1CCOCC1	-14	-2	3	9	97*	0
CCCNC(=O)C1(C)CCCN(Cc2ccc3ccccc3c2)C1 (stereo not drawn)	2	·	·	·	·	0
Cc1ccc(S(=O)(=O)N(C)CC(=O)N(C)Cc2cccs2)cc1	9	·	·	·	·	-1
O=C(NNC(=O)c1ccccc1O)c1ccc(-c2ccc([N+](=O)[O-])cc2)o1	-21	0	0	-1	91*	2
O=C(NCc1cccs1)c1cnc2ccccn2c1=O	-5	-7	0	5	5	0
Cc1cccc(NS(=O)(=O)c2ccc(C)c(C(=O)NCC(c3ccco3)N3CCCCC3)c2)c1 (stereo not drawn)	7	·	·	·	·	-3
COc1ccc(F)cc1CSc1nnnn1-c1ccc(O)cc1	-9	-1	477*	-6	-2	0
CCOc1ccc(/C=N/NC(=O)CN2CCCCC2)cc1OCC	1	-3	0	11	-5	5
CCc1nc2ccc(C(=O)NCCC(C)C)cn2c1N(C)Cc1ccc(OC)cc1	1	·	·	·	·	-3
O=C1CCC(=O)c2ccc3c4c(ccc1c24)CC3	49*	·	·	·	·	0
CCN(CC)CCN(C(=O)c1ccc2ccccc2c1)c1nc2ccc(OC)cc2s1	5	9	0	-2	99*	0
Cc1ccc(NC(=O)NCc2ccccn2)c(C)c1	-4	·	·	·	95*	1
